The term EC50 denotes the concentration that produces a half-maximal response. In general, EC30 refers to the point of the concentration-response curve where the effect stands at 30%.

Data on 9 compounds can be found in ChEMBL document CHEMBL1132206, “Design, synthesis, and in vitro activity of catamphiphilic reverters of multidrug resistance: discovery of a selective, highly efficacious chemosensitizer with potency in the nanomolar range” (J Med Chem, 1999).

For series [1], the species on record is Cavia porcellus. In words: Potency expressed as EC50 for the negative inotropic activity. The class given is functional.
The species entered for series [2] is Cavia porcellus. In words: Decrease in developed tension of the left atrium of guinea pig expressed as the negative inotropy. The class given is functional, Cardiac atrium. Also on record: concentration or dose not given beside the values. The method, boiled down:
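Isolated guinea pig left atrium, electrically driven at 1 Hz. Read-out is the fall in developed tension at 5 × 10^-5 M, given as percent change from control (n = 5-6).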

The species named for series [3] is Cavia porcellus. In words: Potency expressed as EC30 for the negative chronotropic activity. The class given is functional.
The species named for series [4] is Cavia porcellus. In words: Potency expressed as IC50 for the vasorelaxant activity; 'i' means inactive. In kind it is functional.
Series [5] is filed under the species Cavia porcellus. In words: Percent inhibition of calcium-induced contraction on K+ depolarized guinea pig aortic strip. In kind it is functional, Aorta. The arrangement: concentration or dose not given beside the values.
In series [6] the test system is K562. In words: Percentage of the dead cells of K-562 cells was determined for the compound. The following applies: human. The class given is ADME, cell-based. Summed up: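 Doxorubicin-resistant K 562 cells were exposed to compound at 1 µM, and viability was scored by trypan blue exclusion. Dead cells above 20% counted as toxic.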
For series [7], the system named is K562. In words: Potency that causes a half maximal increase in nuclear concentration of pirarubicin. The class given is functional, Homo sapiens.
Series [8] concerns K562. In words: The efficacy in reverting MDR was evaluated on human erythroleukemia K-562 cell line. In kind it is functional. Summed up: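 Doxorubicin-resistant and sensitive K 562 cells in exponential growth were used in pH 7.25 HEPES buffer at 37 °C in quartz cuvettes. Pirarubicin uptake was followed as the fall in fluorescence at 590 nm (ex 480 nm). Steady-state nuclear pirarubicin was measured across a range of inhibitor concentrations. α = (CnRi − CnRo)/(CnS − CnRo); αmax is the maximal α, and [i]0.5 is the concentration giving α = 0.5 (mean ± SEM).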

The species entered for series [9] is Cavia porcellus. In words: Decrease in atrial rate of the right atrium of guinea pig expressed as the negative chronotropy. The arrangement: concentration or dose not given beside the values.
The species entered for series [10] is Cavia porcellus. In words: Potency expressed as EC30 for the negative chronotropic activity; 'i' means Inactive. The class given is functional.

Activity calls are given as the source filed them. No cut-off for these calls is given here.

In [1], `COc1ccc(C(C#N)(CC#CCNC2c3ccccc3-c3ccccc32)C(C)C)cc1OC.Cl` (configuration not stated) displayed an EC50 of 1100 nM. Also, the Activity in series [2] amounted to 77%; in series [5], 42%; in [9], 84%. The compound further gave a 30% effect concentration (EC30) in [3] of 8250 nM. Moreover, the IC50 entry in series [4] is “Inactive”. Besides, the Dead cells in series [6] is recorded as 10%. In series [7], this compound returned a Potency of 1500 nM. Moreover, the Alpha max in series [8] is reported as 0.7.
In series [1], `COc1ccc(C(C#N)(CCCNC(c2ccccc2)c2ccccc2)C(C)C)cc1OC.Cl` (configuration not stated) came in with an EC50 of 660 nM. Further, the Activity in series [2] worked out at 73%; in series [5] it was 32%; in [9] it was 81%. This compound also showed an EC30 in [3] of 690 nM. In addition, in [4], the IC50 result is “Inactive”. In series [6], the Dead cells is listed as 5%. For the same compound, the Potency in series [7] was 250 nM. Further, in [8], the Alpha max turned out to be 0.7.
Consider `Cl.N#CC(CCCNC1c2ccccc2-c2ccccc21)(c1ccccc1)c1ccccc1`, for which the concentration for a half-maximal effect (EC50) in series [1] was found to be 1810 nM. Besides, the Activity in series [2] came to 67%; in [5] it was 37%; in series [9] it was 57%. Moreover, the concentration for an effect of 30% (EC30) in series [3] is 310 nM. Besides, the IC50 result in [4] is recorded as “Inactive”. The same compound came in with a Dead cells in [6] of 0%. Besides, in series [7], the Potency was found to be 300 nM. Moreover, the Alpha max in series [8] came to 0.8.
`COc1ccc(C(C#N)(CCCNCC(c2ccccc2)c2ccccc2)C(C)C)cc1OC.Cl` (configuration not stated): the concentration for a half-maximal effect (EC50) in [1] was found to be 830 nM. Moreover, the Activity is 89% in [2], 37% in series [5] and 74% in series [9]. In [3], this compound returned a 30% effect concentration (EC30) of 540 nM. Besides, the IC50 result in [4] was “Inactive”. In [6], this compound gave a Dead cells of 5%. Besides, in [7], the Potency was found to be 250 nM. The Alpha max in series [8] is listed as 0.7.
As for `COc1ccc(C(C#N)(CC#CCN(C)CC2c3ccccc3-c3ccccc32)C(C)C)cc1OC.Cl` (configuration not stated), the EC50 in series [1] turned out to be 1110 nM. Also, the Activity in series [2] was 78%; in series [5], 12%; in series [9], 25%. Further, the EC30 entry in [10] was “inactive”. Also, in series [4], the IC50 result was “Inactive”. The Dead cells in [6] was determined as 30%.
Take `COc1ccc(C(C#N)(CCCNCC2c3ccccc3-c3ccccc32)C(C)C)cc1OC.Cl` (configuration not stated): in series [1], the midpoint of the response, the EC50, lay at 470 nM. For the same compound, the Activity in [2] is on record as 71%; in series [5], 26%; in series [9], 68%. In addition, the EC30 in series [3] is 2240 nM. Moreover, the IC50 entry in series [4] is listed as “Inactive”. The compound also yielded a Dead cells in series [6] of 100%.
In turn, `COc1ccc(C(C#N)(CC#CCN(C)C23CC4CC(CC(C4)C2)C3)C(C)C)cc1OC.Cl` (configuration not stated) came in with a concentration for a half-maximal effect (EC50) in [1] of 2910 nM. The Activity in series [2] came out at 66%; in series [5], 33%; in series [9], 89%. In series [3], the EC30 is 370 nM. Also, the IC50 entry in [4] was “Inactive”. The Dead cells in series [6] is given as 0%. In series [7], this compound had a Potency of 800 nM. In series [8], this compound returned an Alpha max of 0.8.
In series [1], `COc1ccc(C(C#N)(CCCN(C)CC23CC4CC(CC(C4)C2)C3)C(C)C)cc1OC.Cl` (configuration not stated) came in with a 50% effective concentration (EC50) of 1170 nM. The Activity in series [2] was 68%; in series [5] it was 39%; in series [9], 72%. This compound also displayed an EC30 in series [3] of 700 nM. In addition, in series [4], the IC50 result is on record as “Inactive”. In addition, in [6], the Dead cells was found to be 1%. This compound also yielded a Potency in series [7] of 1400 nM. In series [8], this compound registered an Alpha max of 0.65.
In series [1], `COc1ccc(C(C#N)(CCCNC2c3ccccc3CCc3ccccc32)C(C)C)cc1OC.Cl` (configuration not stated) displayed an EC50 of 680 nM. Besides, the Activity is given as 70% in [2], 24% in series [5] and 86% in [9]. This compound also gave an EC30 in [3] of 210 nM. Also, the IC50 entry in [4] is given as “Inactive”. In [6], this compound had a Dead cells of 10%. For the same compound, the Potency in series [7] is 300 nM. In [8], the Alpha max is reported as 0.8.
